Reference: ChEMBL document CHEMBL1806397, “6-Aryl-3-pyrrolidinylpyridines as mGlu5 receptor negative allosteric modulators” (Bioorg Med Chem Lett, 2011)

Tests used:
[1] = test system: Liver microsomes; assay: Intrinsic clearance in human liver microsomes at 1 uM after 0.25 to 60 mins by LC-MS/MS analysis; format: ADME, Microsome
Method in brief: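 Compound at 1 µM incubated at 37 °C with pooled human liver microsomes (0.5 mg/mL) in 0.1 M potassium phosphate pH 7.4 with an NADPH-regenerating system. Aliquots taken at 0.25, 5, 15, 30 and 60 min and quenched in acetonitrile. CLint calculated from T1/2, scaled by liver and microsomal protein factors.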

[2] = Dissociation constant, pKa of the compound; format: physicochemical
[3] = Apparent permeability of the compound at pH 7.4 by PAMPA method; format: ADME
Method in brief: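 Passive membrane permeability estimated by PAMPA; apparent permeability (P_APP) reported in cm/s.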

[4] = Distribution coefficient, log D of the compound at pH 7.4; format: physicochemical; conditions: octanol/water
[5] = Drug level in Sprague-Dawley rat brain at 10 mg/kg, po after 1 hr; format: ADME, organism-based; design: dose 10 mg/kg, route oral; conditions: read-out: Drug uptake
[6] = Drug level in Sprague-Dawley rat plasma at 10 mg/kg, po after 1 hr; format: ADME, organism-based; design: dose 10 mg/kg, route oral
[7] = Ratio of drug level in brain to plasma in Sprague-Dawley rat at 10 mg/kg, po after 1 hr; format: ADME, organism-based; design: dose 10 mg/kg, route oral; conditions: read-out: BPR
[8] = test system: Plasma; assay: Free drug level in Sprague-Dawley rat plasma at 10 mg/kg, po after 1 hr; format: ADME, organism-based; design: dose 10 mg/kg, route oral; conditions: in vivo
[9] = Drug level in Sprague-Dawley rat cerebrospinal fluid at 10 mg/kg, po after 1 hr; format: ADME, organism-based; design: dose 10 mg/kg, route oral; conditions: read-out: Drug uptake

Compound | CL [1] | pKa [2] | other results
O=C(c1cccs1)N1CCCC1c1ccc(-c2cccc(Cl)c2)nc1 (stereo unspecified) | 3 L/min | 3.6 | –
Cc1cc(C(=O)N2CCCC2c2ccc(-c3cccc(Cl)c3)nc2)no1 (stereo unspecified) | – | 3.5 | –
O=C(c1cnccn1)N1CCCC1c1ccc(-c2cccc(Cl)c2)nc1 (stereo unspecified) | 3.3 L/min | 3.4 | –
Cc1cc(-c2cccc(Cl)c2)ncc1C1CCCN1C(=O)c1cncs1 (stereo unspecified) | 35 L/min | 4.2 | –
Cc1cc(C(=O)N2CCCC2c2cnc(-c3cccc(Cl)c3)cc2C)no1 (stereo unspecified) | 38 L/min | 4.2 | –
Cc1cc(-c2cccc(Cl)c2)ncc1C1CCCN1C(=O)C1CCC1 (stereo unspecified) | 5.3 L/min | – | –
COc1cc(-c2cccc(Cl)c2)ncc1C1CCCN1C(=O)c1cncs1 (stereo unspecified) | 1.7 L/min | 5 | –
O=C(C1CCC1)N1CCCC1c1cnc(-c2cccc(Cl)c2)cc1O (stereo unspecified) | – | 2.8 | –
Cc1cc(-c2cccc(Cl)c2)ncc1C1CC(O)CN1C(=O)c1nccs1 (stereo unspecified) | 0.9 L/min | – | –
Cc1cc(-c2cccc(Cl)c2)ncc1C1CC(O)CN1C(=O)c1cnccn1 (stereo unspecified) | 1.6 L/min | – | –
Cc1cc(-c2cccc(Cl)c2)ncc1[C@H]1CCCN1C(=O)c1nccs1 | – | – | Papp [3]: 15 ×10⁻⁶ cm/s; logD [4]: 4.3; concentration at 1 h [5]: 133 nM; concentration at 1 h [6]: 162 nM; Kp at 1 h [7]: 0.8; Cp(f) [8]: 1 nM; concentration at 1 h [9]: 3 nM
Cc1cc(-c2cccc(Cl)c2)ncc1C1CCCN1C(=O)c1nccs1 (racemic) | 5.2 L/min | – | –

More lines, main results first:

CL [1] | pKa [2] | Compound | other results
2.6 L/min | – | Cc1cc(-c2cccc(Cl)c2)ncc1C1CC(F)CN1C(=O)c1cnccn1 (stereo unspecified) | –
3.8 L/min | – | O=C(c1nccs1)N1CCCC1c1ccc(-c2cccc(Cl)c2)nc1 (stereo unspecified) | –
1.6 L/min | 3.6 | O=C(c1cncs1)N1CCCC1c1ccc(-c2cccc(Cl)c2)nc1 (stereo unspecified) | –
3.3 L/min | 4.1 | Cc1cc(-c2cccc(Cl)c2)ncc1C1CCCN1C(=O)c1cnccn1 (stereo unspecified) | –
5.3 L/min | – | Cc1cc(-c2cccc(Cl)c2)ncc1C1CCCN1C(=O)c1ccncn1 (stereo unspecified) | –
7.1 L/min | – | Cc1cc(-c2cccc(Cl)c2)ncc1C1CC(F)CN1C(=O)c1cncs1 (stereo unspecified) | –
